Screening results deposited in PubChem by several laboratories.
Measles CPE – protection of cells from measles virus; Measles virus-infected cells, CPE protection, absorbance; protection (pct of control), % at 4 µM; 140,000 tested, 1.5% active; in the data active = protection mostly above about 24%, no sharp cut-off; inactive = mostly below about 26%
Yeast growth inh – reduces growth of yeast BB579 in restrictive medium. S. cerevisiae BB579 growth, OD615, 48 h. inhibition, % at 10 µM. 140,000 tested, 0.51% active;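 active = inhibition above a set limit, 3 SD over the mean compound inhibition, cut at about 44% in these data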
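System: DeaD yeast strain BB579; buffer or medium: CSMM-D dextrose restrictive medium; technique: OD at 615 nm; schedule: 4 h cell preincubation, 48 h compound exposure, 30 °C humidified; doses: single 10 µM dose; controls: amphotericin B 10 µg/mL, positive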
Yeast life ext – extends the lifespan of yeast; S. cerevisiae growth with nicotinamide, OD615; deaD strain in restrictive glucose medium; 130,000 tested, 0.68% active; AID 775; inhibition of the nicotinamide effect, % at 10 µM;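 active = inhibition above a set limit, placed 3 SD over the median of all compounds, cut at about 26% in these data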
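Test system: DeaD-strain S. cerevisiae / Buffer or medium: restrictive glucose medium / Also added: nicotinamide 1.5 mM / Doses: one concentration, 10 µM, DMSO 0.25% / Schedule: 48 h at 30 °C / Signal: OD615 measurement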
RAM inhibit – blocks the yeast RAM network. S. cerevisiae dse1pr::URA3 reporter, 5-FOA growth OD615, 2 d; analog-sensitive cbk1-as2 kinase mutant strain. inhibition, % at 50 µM. 190,000 tested, 1.8% active. AID 868;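 active = inhibition above a set limit, 3 SD over mean compound inhibition, cut at about 8.4% in these data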;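 note: inhibition rescues growth on 5-FOA so higher OD means more RAM inhibition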
Hits are given with their value; – = inactive; · = no result shown. Most compounds without a hit are left out; they make up all but 3.6% or so of the library.

SMILES	Measles CPE	Yeast growth inh	Yeast life ext	RAM inhibit
Cc1nsc(Nc2ccc([N+](=O)[O-])cc2)c1C#N	·	·	·	–
O=C(O)c1ccc(-c2nc(-c3ccccc3)c(-c3ccccc3)[nH]2)cc1	–	–	–	–
Cc1cccc(NC(=S)NC(C)C(c2ccccc2)N2CCN(C)CC2)c1C (configuration not stated)	·	·	·	–
COc1ccc(-n2nnnc2/C=C\Nc2ccccc2C(=O)c2ccccc2)cc1	31	–	–	–
CC(C)C1=NN(C(=O)c2ccccc2)C(O)(C(C)(C)C)C1 (configuration not stated)	–	–	–	–
CC(C)c1cc(C(=O)NCCc2ccccc2)no1	·	·	·	–
Nc1ccc(NC(=O)NC2CCCCC2)cc1[N+](=O)[O-]	·	·	·	–
Cc1ccc(CN2CC(C(=O)Nc3ccc(F)c([N+](=O)[O-])c3)CC2=O)cc1 (configuration not stated)	·	·	·	–
CCCCCCCCNC(=O)/C(C#N)=C/c1ccc2c(c1)OCCO2	–	–	–	9.4
OC(CNCC1CCCO1)Cn1c2ccc(Cl)cc2c2cc(Cl)ccc21 (configuration not stated)	–	–	–	–
COc1ccc(-c2cc(C(F)(F)F)nc(N3CCCCCC3)n2)cc1	–	–	–	8.7
CCOC(=O)c1c(NC(=O)c2cccnc2)sc(C)c1C	–	–	–	–
Cc1ccc(O)c(-c2cc(-c3ccccc3[N+](=O)[O-])[nH]n2)c1	–	–	–	–
O=C(COC(=O)CCCNC(=O)c1ccc(Cl)cc1)NC1CC1	47.6	–	–	–
CCOC(=O)c1c(N)sc(C(O)(C(F)(F)F)C(F)(F)F)c1-c1ccc(F)cc1	–	48.2	–	–
OC[C@@H](O)C1OC2NC(=S)OC2C1O (some centres not stated)	·	·	·	–
Cn1c(-c2ccccc2)cnc1SCC(=O)N1CCCCC1	18	–	·	–
COCCCn1c(SCC(=O)Nc2nnc(C)s2)nnc1-c1ccoc1C	–	–	60	–
CCOc1cc(NC(=O)C2CC2)c(OCC)cc1NC(=O)c1ccccn1	–	–	–	–
Cn1c(CCc2nc3ccccc3[nH]2)nnc1SCC#N	·	·	·	–
COc1cc(C(=O)NNC(=O)c2cc(C)[nH]n2)cc(OC)c1OC	·	·	·	–
Cc1ccc(-n2nc(C(=O)c3ccccc3)n3c(=O)cc(-c4ccccc4)nc23)cc1	26	–	–	–
Cc1nn(Cc2ccccc2)c(C)c1C(=O)OCC(=O)c1cc(C)n(C2CC2)c1C	–	–	–	9.1
CCCCn1c(SCC(=O)Nc2ccc(OC)cc2)nc2ccc(N3CCOCC3)cc2c1=O	53	–	–	–
COc1ccc(Cl)cc1N(CC(=O)NC(C)(C)C)S(=O)(=O)c1ccc(C)c([N+](=O)[O-])c1	–	–	–	–
SMILES	Measles CPE	Yeast growth inh	Yeast life ext	RAM inhibit
CC(=O)Nc1ccc(S(=O)(=O)N2CCCCC2c2cccnc2)cc1 (configuration not stated)	29	–	–	–
O=C(Nc1cc(SCCO)cc([N+](=O)[O-])c1)c1ccco1	–	–	–	–
CCO[C@H]1OC(C(=O)Nc2ccccc2)=C[C@@H](c2ccc(C(F)(F)F)cc2)[C@@H]1CCCO	·	·	·	9.0
Cc1ccc([N+](=O)[O-])cc1S(=O)(=O)n1ccnc1C	·	·	·	–
CCOC(=O)c1nn(-c2cccc(C)c2)c2nc(-c3ccccc3)c(C#N)c(=O)n12	–	–	–	–
COc1ccc(-n2c(N)c(C(=O)NCc3ccco3)sc2=S)cc1	–	–	–	–
CCOC(=O)C/C(C)=N/NC(=O)Nc1ccccc1	–	–	31	–
C=CCN=C1NN=C(c2ccc3c(c2)OCCO3)CS1	·	·	·	–
CCOC(=O)c1c(N)sc(C(O)(C(F)(F)F)C(F)(F)F)c1-c1ccc(Cl)cc1	–	51.7	–	–
COC(=O)c1ccccc1NC(=S)NC(=O)COc1ccccc1Cl	–	–	–	–
Cc1ccc(Sc2nnc(-c3ccccc3)cc2C#N)cc1	–	–	–	–
CCOC(=O)C1=C(CC)Nc2ccccc2N/C1=N\S(=O)(=O)c1ccc(C(=O)OCC)cc1	·	·	·	9.3
CCN(CCNC(=O)C1CCN(S(=O)(=O)CC)CC1)c1ccccc1	60	–	–	–
COCCN1C(=O)c2cc(C(=O)Nc3ccc(OC)c(OC)c3)ccc2C1Nc1ccc(OC)c(OC)c1 (configuration not stated)	·	·	·	–
O=C(c1ccc(Br)o1)N1CCc2ccccc21	·	·	·	–
CC(/C=N/Nc1nc(C)cc(C)n1)=C\c1ccc(C(C)C)cc1	–	–	–	–
CCOC(=O)Cn1cc(/C=C/[N+](=O)[O-])c2ccccc21	·	·	·	–
COc1ccc(NC(=O)C2CC(=O)NC(Nc3cccc(C)c3)=N2)cc1 (configuration not stated)	–	–	–	–
N#Cc1c(Nc2ccccc2)sc(C(=O)c2ccccc2)c1N	68	–	–	–
COc1cc(/C=N/OCC(=O)Nc2ccc(OC(F)F)cc2)ccc1OCc1ccccc1	–	–	–	8.4
CCc1ccc(NC(=O)CO/N=C(\C)c2cc3ccccc3o2)cc1	–	–	–	8.4
CCn1cc(C(=O)O)c(=O)c2ccc(C)nc21	–	–	64.1	–
O=C(Nc1ccc(N2C(=O)C3C4C=CC(C4)C3C2=O)cc1Cl)c1cccs1 (configuration not stated)	·	·	·	9.8
COC(=O)c1ccc(N/C=C/C(=O)c2ccc(OC)c(OC)c2)cc1	–	–	–	–
CC(C)(C)NC(=O)c1ccc2nccnc2c1	52	–	–	–
SMILES	Measles CPE	Yeast growth inh	Yeast life ext	RAM inhibit
CCC1C(=O)N=C(SCC(=O)Nc2ccccc2)NC1=O (configuration not stated)	–	50.9	·	–
COc1ccc(-n2c(O)cnc2Nc2nc(C)cc(C)n2)cc1OC	–	–	–	–
Cc1c(C(=O)O)sc2nc(SCC(=O)Nc3ccc(S(=O)(=O)NC(C)(C)C)cc3)[nH]c(=O)c12	·	·	·	8.5
O=C(c1ccc(Cl)c(S(=O)(=O)N2CCOCC2)c1)N1CCN(Cc2ccccc2)CC1	–	–	·	–
O=c1ccc(Oc2nc(N3CCOCC3)nc(N3CCOCC3)n2)n[nH]1	–	–	–	–
Cc1ccc2nc(-c3ccc(NS(C)(=O)=O)cc3)cc(-c3ccccc3)c2c1	41.9	90.4	–	–
CCOC(=O)c1ccc(-n2c(N)c(C(=O)NCc3ccco3)sc2=S)cc1	51.1	–	–	–
Cc1cc(NC(c2cccnc2)c2ccc3cccnc3c2O)no1 (configuration not stated)	–	–	–	–
NS(=O)(=O)c1ccc(O)c(N2C(=O)c3cccc4c(C(=O)c5ccccc5)ccc(c34)C2=O)c1	·	·	·	–
CCOc1cc(CNCCO)cc(Br)c1OCc1ccc(Cl)cc1Cl	–	96	–	–
COc1ccc(S(=O)(=O)N2CCOCC2)cc1NC(=O)Cn1nnc2ccccc2c1=O	·	·	·	–
O=[N+]([O-])c1ccc(N2CCOCC2)cc1NC(c1ccccc1)c1ccccc1	45.2	–	–	–
CCOC(=O)c1c(NC(=O)Cn2nc(C(F)F)cc2C(F)F)sc(C)c1C	–	–	–	9.6
Cn1c(CNC(=O)c2ccccc2F)nnc1SCCOc1ccccc1	·	·	·	–
O=C1N=C(N2CCN(c3ccccc3)CC2)S/C1=C\c1cn[nH]c1-c1ccccc1	29.1	–	–	–
